Measurements: ChEMBL document CHEMBL4130629 (J Med Chem, 2018)
In brackets after ≈: the same amount, converted by molar mass.

Key:
[1] = Metabolic stability in rat liver microsomes assessed as parent compound remaining after 10 mins; format: ADME, microsome; conditions: read-out: Stability
Summary of the method: (§1)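 Compound at 3 μM was incubated with human or rat liver microsomes, and the percentage of parent compound remaining was measured after 10 min.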

[2] = Half life in Sprague-Dawley rat at 1 mg/kg, iv; format: ADME, organism-based; conditions: in vivo
[3] = system: Human immunodeficiency virus 1; experiment: Antiviral activity against ENV pseudotyped CCR5-tropic HIV1 […] infected in human HeLa67 cells after 3 days by luciferase reporter gene assay; format: functional, organism-based; conditions: Human immunodeficiency virus 1, HeLa67, 72 h
Summary of the method: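 Single-cycle infection with env-deleted, luciferase-reporter HIV-1 pseudotyped with the JRFL (CCR5) envelope, supplied by transfection; viral titers normalized by luminescence without compound. HeLa 67 cells were infected in the presence of compounds given as 3-fold serial dilutions made from 30 mM DMSO stocks.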

[4] = Clearance in Sprague-Dawley rat at 1 mg/kg, iv; format: ADME, organism-based; conditions: in vivo
[5] = Metabolic stability in human liver microsomes assessed as parent compound remaining after 10 mins; format: ADME, microsome; conditions: read-out: Stability; summary of the method: as §1
[6] = Volume of distribution at steady state in Sprague-Dawley rat at 1 mg/kg, iv; format: ADME, organism-based; conditions: in vivo, read-out: Vdss
Summary of the method: (§2)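 Male Sprague-Dawley rats (300−350 g) with jugular vein and/or bile duct cannulas, n = 3 per route; dosed as a solution in PEG-400/ethanol (90/10). The iv dose was 1 mg/kg given as a 0.5 min bolus, with jugular blood sampled from 2 to 1440 min. The po dose was 5 mg/kg after an overnight fast, sampled from 15 to 1440 min. Plasma was taken from EDTA blood.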

[7] = AUC in Sprague-Dawley rat at 5 mg/kg, po after 24 hrs; format: ADME, organism-based; set-up: time < 24 hr, dose 5 mg/kg, route oral; conditions: in vivo; summary of the method: as §2
[8] = Oral bioavailability in Sprague-Dawley rat at 5 mg/kg; format: ADME, organism-based; conditions: in vivo; summary of the method: as §2
[9] = Half life in human liver microsomes; format: ADME, microsome
[10] = Permeability in human Caco2 cells; format: ADME, cell-based; conditions: Caco-2, read-out: permeability
MT2 = experiment: Cytotoxicity against human MT2 cells assessed as decrease in cell viability after 3 days […]; format: functional; conditions: MT2, 72 h
[11] = Half life in rat liver microsomes; format: ADME, microsome
[12] = Aqueous solubility of the compound; format: physicochemical; conditions: buffer

Row | SMILES | remaining at 10 min [1] | half-life [2] | EC50 [3] | clearance [4] | remaining at 10 min [5] | Vd [6] | AUC at 24 h [7] | bioavailability [8] | half-life [9] | Papp [10] | CC50 (MT2) | half-life [11] | solubility [12]
1 | COc1cnc(-c2cncc(=O)[nH]2)c2[nH]cc(C(=O)C(=O)N3CCN(C(=O)c4ccccc4)CC3)c12 | 100% | 0.8 h | 0.21 nM | 5.6 mL/min/kg | 100% | 0.18 L/kg | 0.13 µM·h | 0.43% | > 1.67 h | 6.6 ×10⁻⁶ cm/s | > 300000 nM | – | –
2 | COc1cnc(-n2ccc(N)n2)c2[nH]cc(C(=O)C(=O)N3CCN(C(=O)c4ccccc4)CC3)c12 | 99% | 0.5 h | 0.04 nM | 57 mL/min/kg | 98% | 0.4 L/kg | 0.03 µM·h | 0.8% | – | < 1.5 ×10⁻⁶ cm/s | > 150000 nM | – | –
3 | O=C(C(=O)N1CCN(C(=O)c2ccccc2)CC1)c1c[nH]c2ccccc12 | – | – | – | – | – | – | – | – | > 1.67 h | > 10 ×10⁻⁶ cm/s | – | > 1.67 h | –
4 | COCc1ncn(-c2ncc(OC)c3c(C(=O)C(=O)N4CCN(C(=O)c5ccccc5)[C@H](C)C4)c[nH]c23)n1 | – | – | 0.09 nM | – | – | – | – | – | 1.67 h | 2.2 ×10⁻⁶ cm/s | > 300000 nM | 1.67 h | –
5 | COc1cnc(-n2cccn2)c2[nH]cc(C(=O)C(=O)N3CCN(C(=O)c4ccccc4)CC3)c12 | – | 1.8 h | 0.58 nM | 5.6 mL/min/kg | – | 0.48 L/kg | 25.6 µM·h | 77.1% | > 1.67 h | < 1.5 ×10⁻⁶ cm/s | 288000 nM | > 1.67 h | –
6 | COc1cnc(-c2cnccn2)c2[nH]cc(C(=O)C(=O)N3CCN(C(=O)c4ccccn4)[C@H](C)C3)c12 | 80% | 2.4 h | 0.4 nM | 8.8 mL/min/kg | 95% | 1.1 L/kg | 7.8 µM·h | 61% | – | 12.5 ×10⁻⁶ cm/s | > 300000 nM | – | –
7 | COc1cnc(-c2cncnc2)c2[nH]cc(C(=O)C(=O)N3CCN(C(=O)c4ccccc4)CC3)c12 | – | – | 0.51 nM | – | – | – | – | – | > 1.67 h | 1.5 to 4.9 ×10⁻⁶ cm/s | > 300000 nM | > 1.67 h | –
8 | COc1cnc(-n2ccnn2)c2[nH]cc(C(=O)C(=O)N3CCN(C(=O)c4ccccc4)[C@H](C)C3)c12 | 78% | 0.7 h | 0.08 nM | 12 mL/min/kg | 83% | 0.49 L/kg | 8.6 µM·h | 59% | – | 14.3 ×10⁻⁶ cm/s | > 150000 nM | – | –
9 | CCNC(=O)c1ncn(-c2ncc(OC)c3c(C(=O)C(=O)N4CCN(C(=O)c5ccccc5)CC4)c[nH]c23)n1 | 100% | – | 0.14 nM | – | 97% | – | – | – | – | < 1.5 ×10⁻⁶ cm/s | > 300000 nM | – | 58 µg/mL (≈ 109 µM)
10 | COc1cnc(-c2cnccn2)c2[nH]cc(C(=O)C(=O)N3CCN(C(=O)c4ccccn4)CC3)c12 | 27% | 4 h | 0.11 nM | – | 100% | 1.9 L/kg | 14.6 µM·h | 85% | > 1.67 h | – | > 300000 nM | – | –
11 | CCc1ncn(-c2ncc(OC)c3c(C(=O)C(=O)N4CCN(C(=O)c5ccccc5)CC4)c[nH]c23)n1 | 94% | 3.3 h | 0.05 nM | 0.7 mL/min/kg | 100% | 0.12 L/kg | 254 µM·h | 86% | – | 26.1 ×10⁻⁶ cm/s | 90000 nM | – | –
12 | COc1cnc(-n2cnc(N3CCOCC3)n2)c2[nH]cc(C(=O)C(=O)N3CCN(C(=O)c4ccccc4)CC3)c12 | 89% | 1.5 h | 0.07 nM | 6.1 mL/min/kg | 64% | 0.26 L/kg | 13 µM·h | 52% | – | 5.8 ×10⁻⁶ cm/s | 203000 nM | – | –
13 | COc1cnc(-n2cc(C)nn2)c2[nH]cc(C(=O)C(=O)N3CCN(C(=O)c4ccccc4)[C@H](C)C3)c12 | 76% | 1.4 h | 0.13 nM | 4.3 mL/min/kg | 74% | 0.29 L/kg | 34.8 µM·h | 65.5% | – | 22.4 ×10⁻⁶ cm/s | 124000 nM | – | –
14 | COc1cnc(-n2ccc(C)n2)c2[nH]cc(C(=O)C(=O)N3CCN(C(=O)c4ccccc4)[C@H](C)C3)c12 | 78% | 0.56 h | 0.16 nM | – | 72% | 0.47 L/kg | 13.2 µM·h | 72.8% | – | 20 ×10⁻⁶ cm/s | 142000 nM | – | 69 µg/mL (≈ 142 µM)
15 | COc1cnc(-n2ccc(C)n2)c2[nH]cc(C(=O)C(=O)N3CCN(C(=O)c4ccccc4)CC3)c12 | 100% | 0.9 h | 0.05 nM | – | 80% | 0.23 L/kg | 15.7 µM·h | 43.7% | – | 26 ×10⁻⁶ cm/s | 130000 to 154000 nM | – | 17 µg/mL (≈ 36 µM)
16 | COc1cnc(-n2cnc(C)n2)c2[nH]cc(C(=O)C(=O)N3CCN(C(=O)c4ccccc4)[C@H](C)C3)c12 | 98% | 3 h | 0.18 nM | – | 94% | 0.34 L/kg | 88 µM·h | 104% | – | 12.8 ×10⁻⁶ cm/s | > 300000 nM | – | –
